In ChEMBL document CHEMBL1649535, “In vitro interactions between antifungals and immunosuppressive drugs against zygomycetes” (2009):

Assays:
Assay type in all cases: functional
Rhizopus arrhizus = assay: Antimicrobial activity against Rhizopus oryzae after 24 hrs by broth microdilution checkerboard procedure
Method in brief: (§1)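 CLSI broth microdilution for filamentous fungi, adapted to checkerboard; 1–3 isolates per species. Final ranges: amphotericin B and azoles 0.004–2 μg/ml; cyclosporine 0.125–8 μg/ml; tacrolimus and rapamycin 0.06–4 μg/ml, with extra runs at 0.001–0.06 μg/ml. Incubated 24 h at 35°C and read spectrophotometrically. MIC is the lowest concentration giving 50% inhibition (amphotericin B alone: 90%). Most tests run in duplicate.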

Lichtheimia corymbifera = assay: Antimicrobial activity against Mycocladus corymbiferus after 24 hrs by broth microdilution checkerboard procedure; method in brief: as §1
Mucor circinelloides = assay: Antimicrobial activity against Mucor circinelloides after 24 hrs by broth microdilution checkerboard procedure; method in brief: as §1
[1] = Antimicrobial activity against Rhizopus microsporus after 24 hrs by broth microdilution checkerboard procedure; method in brief: as §1
Rhizomucor pusillus = assay: Antimicrobial activity against Rhizomucor pusillus after 24 hrs by broth microdilution checkerboard procedure; method in brief: as §1

MIC (Rhizopus arrhizus) | MIC (Lichtheimia corymbifera) | MIC (Mucor circinelloides) | MIC [1] | MIC (Rhizomucor pusillus) | SMILES
0.62 mg/L | 0.62 mg/L | 0.62 mg/L | 0.62 mg/L | 0.62 mg/L | CCC(C)n1ncn(-c2ccc(N3CCN(c4ccc(OCC5COC(Cn6cncn6)(c6ccc(Cl)cc6Cl)O5)cc4)CC3)cc2)c1=O (centres undefined) [ITRACONAZOLE]
0.44 mg/L | 0.44 mg/L | 0.44 mg/L | 0.44 mg/L | 0.44 mg/L | C[C@@H](c1nc(-c2ccc(C#N)cc2)cs1)[C@](O)(Cn1cncn1)c1ccc(F)cc1F [RAVUCONAZOLE]

The remaining lines, values behind:

SMILES | MIC (Rhizopus arrhizus) | MIC (Lichtheimia corymbifera) | MIC (Mucor circinelloides) | MIC [1] | MIC (Rhizomucor pusillus)
CO[C@H]1C[C@@H]2CC[C@@H](C)[C@@](O)(O2)C(=O)C(=O)N2CCCC[C@H]2C(=O)O[C@H]([C@H](C)C[C@@H]2CC[C@@H](O)[C@H](OC)C2)CC(=O)[C@H](C)/C=C(\C)[C@@H](O)[C@@H](OC)C(=O)[C@H](C)C[C@H](C)/C=C/C=C/C=C/1C [SIROLIMUS] | – | > 4 mg/L | ≤ 0.25 mg/L | ≤ 0.25 mg/L | > 4 mg/L
C[C@@H]1[C@H](O)[C@@H](C)/C=C/C=C/C=C/C=C/C=C/C=C/C=C/[C@H](O[C@@H]2O[C@H](C)[C@@H](O)[C@H](N)[C@@H]2O)C[C@@H]2O[C@](O)(C[C@@H](O)C[C@@H](O)[C@H](O)CC[C@@H](O)C[C@@H](O)CC(=O)O[C@H]1C)C[C@H](O)[C@H]2C(=O)O [AMPHOTERICIN B] | 0.125 mg/L | 0.125 mg/L | 0.125 mg/L | 0.125 mg/L | 0.125 mg/L
C=CC[C@@H]1/C=C(\C)C[C@H](C)C[C@H](OC)[C@H]2O[C@@](O)(C(=O)C(=O)N3CCCC[C@H]3C(=O)O[C@H](/C(C)=C/[C@@H]3CC[C@@H](O)[C@H](OC)C3)[C@H](C)[C@@H](O)CC1=O)[C@H](C)C[C@@H]2OC [TACROLIMUS ANHYDROUS] | ≤ 0.5 mg/L | ≤ 0.5 mg/L | ≤ 0.5 mg/L | > 4 mg/L | > 4 mg/L
CC[C@@H]([C@H](C)O)n1ncn(-c2ccc(N3CCN(c4ccc(OC[C@@H]5CO[C@@](Cn6cncn6)(c6ccc(F)cc6F)C5)cc4)CC3)cc2)c1=O [POSACONAZOLE] | 0.57 mg/L | 0.57 mg/L | 0.57 mg/L | 0.57 mg/L | 0.57 mg/L
